Experimental data taken from ChEMBL document CHEMBL1155233, “Structure mechanism insights and the role of nitric oxide donation guide the development of oxadiazole-2-oxides as therapeutic agents against schistosomiasis” (J Med Chem, 2009).
≈ marks a conversion by molar mass, not a printed value. Calls of active or inactive are those of the source. The rule behind the calls is not given here.

Legend:
Schistosoma mansoni [1] = test: Antischistosomal activity against Schistosoma mansoni assessed as parasite killing after 2 hrs; type: functional, organism-based
Method in brief: (§1)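 Cultured ex vivo worms were exposed to 10 μM compound. Worm effects were scored by visual examination at time points over a 72 h time-course.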

Schistosoma mansoni [2] = test: Antischistosomal activity against Schistosoma mansoni assessed as parasite killing after 4 hrs; type: functional; method in brief: as §1
Schistosoma mansoni [3] = test: Antischistosomal activity against Schistosoma mansoni assessed as induction of parasite mortality after 8 hrs; type: functional; set-up: concentration or dose not given beside the values; method in brief: as §1
Schistosoma mansoni [4] = test: Antischistosomal activity against Schistosoma mansoni assessed as induction of parasite mortality after 16 hrs; type: functional; set-up: concentration or dose not given beside the values; method in brief: as §1
Schistosoma mansoni [5] = test: Antischistosomal activity against Schistosoma mansoni assessed as induction of parasite mortality after 24 hrs; type: functional; set-up: concentration or dose not given beside the values; method in brief: as §1
Schistosoma mansoni [6] = test: Antischistosomal activity against Schistosoma mansoni assessed as induction of parasite sluggish movement after 48 hrs; type: functional, organism-based; method in brief: as §1
Schistosoma mansoni [7] = test: Antischistosomal activity against Schistosoma mansoni assessed as induction of parasite mortality after 72 hrs; type: functional; set-up: concentration or dose not given beside the values; method in brief: as §1
[8] = Induction of nitric oxide release at 10 uM in presence of Schistosoma mansoni recombinant TGR; type: functional
[9] = Induction of nitric oxide release at 10 uM in presence of Schistosoma mansoni recombinant TGR and NADPH; type: functional
[10] = Induction of nitric oxide release at 10 uM in presence of cysteine; type: physicochemical
[11] = target: T1, Glutathione reductase, mitochondrial (Homo sapiens, UniProt P00390); test: Inhibition of human recombinant GR after 15 mins in presence of NADPH
T1 sequence (P00390 whole entry): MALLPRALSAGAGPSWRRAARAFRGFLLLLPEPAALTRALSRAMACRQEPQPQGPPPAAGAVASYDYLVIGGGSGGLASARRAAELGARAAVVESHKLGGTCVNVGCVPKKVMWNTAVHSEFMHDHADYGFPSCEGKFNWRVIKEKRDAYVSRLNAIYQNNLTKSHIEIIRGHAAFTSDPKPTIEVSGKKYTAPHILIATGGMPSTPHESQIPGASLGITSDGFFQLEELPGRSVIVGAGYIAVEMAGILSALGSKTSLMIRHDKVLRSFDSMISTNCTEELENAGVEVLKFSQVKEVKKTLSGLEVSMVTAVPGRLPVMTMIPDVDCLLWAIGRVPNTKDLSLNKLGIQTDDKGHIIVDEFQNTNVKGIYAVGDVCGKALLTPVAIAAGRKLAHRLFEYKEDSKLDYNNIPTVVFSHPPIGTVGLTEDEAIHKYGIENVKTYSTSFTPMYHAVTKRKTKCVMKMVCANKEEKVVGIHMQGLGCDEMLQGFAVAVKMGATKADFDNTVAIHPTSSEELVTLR

[12] = target: T2, Thioredoxin reductase 1, cytoplasmic (Rattus norvegicus, UniProt O89049); test: Inhibition of rat recombinant TrxR1 after 10 mins
T2 sequence (O89049 whole entry): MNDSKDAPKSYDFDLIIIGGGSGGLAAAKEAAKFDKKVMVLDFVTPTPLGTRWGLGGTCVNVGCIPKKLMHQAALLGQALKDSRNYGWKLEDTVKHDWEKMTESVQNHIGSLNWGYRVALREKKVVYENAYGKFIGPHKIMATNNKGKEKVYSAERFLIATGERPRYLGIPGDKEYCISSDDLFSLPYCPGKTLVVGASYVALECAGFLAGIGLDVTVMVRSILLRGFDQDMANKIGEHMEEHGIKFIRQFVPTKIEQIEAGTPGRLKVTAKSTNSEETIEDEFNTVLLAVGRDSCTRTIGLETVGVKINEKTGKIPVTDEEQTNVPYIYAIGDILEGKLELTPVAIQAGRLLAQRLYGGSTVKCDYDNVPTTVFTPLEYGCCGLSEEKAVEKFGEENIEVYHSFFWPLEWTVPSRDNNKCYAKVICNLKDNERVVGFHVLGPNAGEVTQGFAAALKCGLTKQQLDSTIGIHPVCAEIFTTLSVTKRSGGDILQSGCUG

[13] = Reactivity with cysteine at 0.1 mM in 0.1M phosphate buffer assessed as amount of compound unreacted by HPLC
Schistosoma mansoni [14] = test: Antischistosomal activity against Schistosoma mansoni assessed as induction of parasite curling after 4 hrs; type: functional, organism-based; method in brief: as §1
Schistosoma mansoni [15] = test: Antischistosomal activity against Schistosoma mansoni assessed as induction of parasite mortality after 48 hrs; type: functional; set-up: concentration or dose not given beside the values; method in brief: as §1
Schistosoma mansoni [16] = test: Antischistosomal activity against Schistosoma mansoni assessed as induction of parasite sluggish movement after 8 hrs; type: functional, organism-based; method in brief: as §1
[17] = Solubility by quantitative nitrogen detection based method
[18] = Distribution coefficient, log D of the compound; conditions: octanol/water
Caco-2 [19] = test: Apparent permeability from apical to basolateral side of human Caco-2 cells
Caco-2 [20] = test: Apparent permeability from basolateral to apical side of human Caco-2 cells
[21] = Metabolic stability in human liver microsomes assessed as compound remaining over 60 mins in presence of NADPH; type: ADME, Microsome; conditions: read-out: Stability
[22] = Metabolic stability in human liver microsomes assessed as compound remaining over 60 mins in absence of NADPH; type: ADME, Microsome; conditions: read-out: Stability
hERG (KCNH2) = hERG (KCNH2) (Homo sapiens, UniProt Q12809); test: Inhibition of human ERG expressed in HEK293 cells at 10 uM by fast patch clamp method; conditions: HEK293 cells expressing human ERG
[23] = target: T3, Thioredoxin glutathione reductase (Schistosoma mansoni, UniProt Q962Y6); test: Inhibition of Schistosoma mansoni TGR
T3 sequence (Q962Y6 whole entry): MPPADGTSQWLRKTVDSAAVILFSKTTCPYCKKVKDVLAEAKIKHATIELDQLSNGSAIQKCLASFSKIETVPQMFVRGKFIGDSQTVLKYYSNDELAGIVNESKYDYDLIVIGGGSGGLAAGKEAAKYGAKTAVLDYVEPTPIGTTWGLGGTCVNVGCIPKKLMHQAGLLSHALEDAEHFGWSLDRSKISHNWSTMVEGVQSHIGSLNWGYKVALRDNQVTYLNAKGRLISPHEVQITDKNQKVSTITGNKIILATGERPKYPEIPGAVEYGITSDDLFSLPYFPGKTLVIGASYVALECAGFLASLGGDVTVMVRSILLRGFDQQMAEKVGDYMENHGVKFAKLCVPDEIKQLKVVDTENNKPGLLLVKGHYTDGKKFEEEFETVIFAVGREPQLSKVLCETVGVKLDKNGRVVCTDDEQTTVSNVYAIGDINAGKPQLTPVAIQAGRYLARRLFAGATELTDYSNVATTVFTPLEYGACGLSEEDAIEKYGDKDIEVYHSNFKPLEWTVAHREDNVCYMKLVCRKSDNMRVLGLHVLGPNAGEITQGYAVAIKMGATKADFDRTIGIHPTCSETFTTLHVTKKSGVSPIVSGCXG

Schistosoma mansoni [24] = test: Antischistosomal activity against Schistosoma mansoni assessed as induction of parasite sluggish movement after 16 hrs; type: functional, organism-based; method in brief: as §1
Schistosoma mansoni [25] = test: Antischistosomal activity against Schistosoma mansoni assessed as induction of parasite sluggish movement after 4 hrs; type: functional, organism-based; method in brief: as §1
Schistosoma mansoni [26] = test: Antischistosomal activity against Schistosoma mansoni assessed as induction of parasite curling after 8 hrs; type: functional, organism-based; method in brief: as §1
Schistosoma mansoni [27] = test: Antischistosomal activity against Schistosoma mansoni assessed as induction of parasite sluggish movement after 24 hrs; type: functional, organism-based; method in brief: as §1

hERG (KCNH2), sequence (Q12809 whole entry): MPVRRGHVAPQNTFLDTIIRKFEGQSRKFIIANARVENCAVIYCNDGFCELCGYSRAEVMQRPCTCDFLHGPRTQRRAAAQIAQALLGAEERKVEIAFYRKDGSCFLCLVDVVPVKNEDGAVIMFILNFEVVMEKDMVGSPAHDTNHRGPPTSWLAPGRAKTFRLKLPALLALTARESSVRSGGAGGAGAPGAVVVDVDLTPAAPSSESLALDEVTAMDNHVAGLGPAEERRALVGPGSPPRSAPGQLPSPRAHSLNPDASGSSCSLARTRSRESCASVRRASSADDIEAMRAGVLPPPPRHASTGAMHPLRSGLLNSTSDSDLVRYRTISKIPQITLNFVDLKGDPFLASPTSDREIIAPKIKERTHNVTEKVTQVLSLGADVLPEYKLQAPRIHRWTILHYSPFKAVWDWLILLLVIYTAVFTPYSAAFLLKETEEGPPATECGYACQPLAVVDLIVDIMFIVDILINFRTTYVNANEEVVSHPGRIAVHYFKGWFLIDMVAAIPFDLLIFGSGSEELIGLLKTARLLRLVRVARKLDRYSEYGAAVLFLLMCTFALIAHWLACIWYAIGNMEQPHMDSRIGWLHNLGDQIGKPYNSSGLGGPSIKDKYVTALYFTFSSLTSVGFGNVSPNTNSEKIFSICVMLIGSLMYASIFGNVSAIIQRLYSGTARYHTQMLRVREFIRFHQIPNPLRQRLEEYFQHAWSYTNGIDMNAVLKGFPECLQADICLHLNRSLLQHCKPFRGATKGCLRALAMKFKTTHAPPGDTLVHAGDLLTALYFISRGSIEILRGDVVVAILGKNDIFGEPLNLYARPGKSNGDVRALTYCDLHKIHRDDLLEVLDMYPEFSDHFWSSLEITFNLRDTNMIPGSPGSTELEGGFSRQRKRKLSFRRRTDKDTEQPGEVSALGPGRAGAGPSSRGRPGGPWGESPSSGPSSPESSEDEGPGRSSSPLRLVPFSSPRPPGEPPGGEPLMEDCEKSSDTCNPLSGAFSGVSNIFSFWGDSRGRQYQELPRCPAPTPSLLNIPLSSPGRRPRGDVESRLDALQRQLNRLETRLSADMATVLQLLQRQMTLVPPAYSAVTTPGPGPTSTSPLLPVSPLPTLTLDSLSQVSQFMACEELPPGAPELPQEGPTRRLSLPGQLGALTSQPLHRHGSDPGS

| SMILES | Activity (Schistosoma mansoni [1]) | Activity (Schistosoma mansoni [2]) | Activity (Schistosoma mansoni [3]) | Activity (Schistosoma mansoni [4]) | Activity (Schistosoma mansoni [5]) | Activity (Schistosoma mansoni [7]) [%] | Activity [8] [%] | Activity [9] [%] | Activity [10] [%] | IC50 [11] [µM] | IC50 [12] [µM] | Activity (Schistosoma mansoni [15]) [%] | solubility [17] [µM] | inhibition at 10 µM (hERG (KCNH2)) [%] | other results |
| --- | --- | --- | --- | --- | --- | --- | --- | --- | --- | --- | --- | --- | --- | --- | --- |
| Cc1c(-c2ccccc2)no[n+]1[O-] | inactive | inactive | inactive | inactive | inactive | 5 | < 1 | < 1 | 2 | > 50 | > 400 | – | – | – | Activity (Schistosoma mansoni [6]): Active; Activity [13]: inactive |
| N#Cc1c(-c2ccccc2)no[n+]1[O-] [FUROXAN] | inactive | – | – | – | – | – | 1.5 | 15 | – | – | – | – | – | – | Activity (Schistosoma mansoni [14]): Active; Activity [13]: Active |
| N#Cc1c(-c2ccc(O)cc2)no[n+]1[O-] | inactive | inactive | – | 15% | 40% | 100 | – | – | – | > 50 | > 400 | 60 | – | – | Activity (Schistosoma mansoni [16]): Active |
| N#Cc1c(-c2cc(F)cc(-c3no[n+]([O-])c3C#N)c2)no[n+]1[O-] | inactive | inactive | – | 55% | 78% | – | – | – | – | – | – | 100 | 89.1 (≈ 28 µg/mL) | 29.4 | logD [18]: 2.91; Papp (Caco-2 [19]): 7.9 ×10⁻⁶ cm/s; Papp (Caco-2 [20]): 2.7 ×10⁻⁶ cm/s; remaining at 1 h [21]: 20%; remaining at 1 h [22]: 51%; Activity [13]: Active |
| N#Cc1c(-c2cccc(-c3no[n+]([O-])c3C#N)c2)no[n+]1[O-] | inactive | – | 45% | 60% | 100% | – | – | – | – | > 50 | 150 | 100 | 5 (≈ 1.48 µg/mL) | 7.8 | Activity (Schistosoma mansoni [14]): Active |
| N#Cc1c(-c2cccs2)no[n+]1[O-] | inactive | inactive | – | 25% | 25% | 100 | 1 | 2 | 20 | – | – | 100 | 240 (≈ 46.4 µg/mL) | 3.4 | IC50 [23]: 3.5 µM; Papp (Caco-2 [20]): 9 ×10⁻⁶ cm/s; remaining at 1 h [21]: 1%; remaining at 1 h [22]: 64% |
| N#Cc1c(-c2ccc(-c3ccccc3)cc2)no[n+]1[O-] | inactive | inactive | – | – | Active | 45 | – | – | – | – | – | 40 | – | – | Activity (Schistosoma mansoni [16]): Active; Activity (Schistosoma mansoni [24]): Active |
| N#Cc1c(-c2ccc(Br)cc2)no[n+]1[O-] | inactive | – | 39% | 60% | 100% | 100 | 4 | 19 | 68 | > 50 | 250 | 100 | 18.6 (≈ 4.95 µg/mL) | 5.5 | Activity (Schistosoma mansoni [25]): Active; logD [18]: 3.1; Papp (Caco-2 [19]): 7.9 ×10⁻⁶ cm/s; Papp (Caco-2 [20]): 4.8 ×10⁻⁶ cm/s; remaining at 1 h [21]: 10%; remaining at 1 h [22]: 67% |
| N#Cc1c(-c2ccc(F)c(Br)c2)no[n+]1[O-] | inactive | inactive | – | Active | 5% | 100 | 2 | 19 | 69 | > 50 | 250 | 75 | – | – | Activity (Schistosoma mansoni [26]): Active |
| O=Cc1c(-c2ccccc2)no[n+]1[O-] | inactive | inactive | inactive | inactive | – | 5 | 1 | 7 | 9 | 35.2 | < 12.5 | 3 | – | – | Activity (Schistosoma mansoni [27]): Active |
| N#Cc1c(-c2cccc(Cl)c2)no[n+]1[O-] | inactive | – | 15% | 20% | 64% | 100 | 1 | 12 | 50 | 35.7 | < 12.5 | 80 | – | – | Activity (Schistosoma mansoni [25]): Active |
